The source made the active and inactive calls. The rule behind the calls is not given here.
Legend:
[1] = target: T1, Prostaglandin G/H synthase 2 (Homo sapiens) (UniProt P35354); assay: Inhibition of human recombinant COX2 assessed as residual activity at 10 uM after 5 mins
T1 sequence (whole entry): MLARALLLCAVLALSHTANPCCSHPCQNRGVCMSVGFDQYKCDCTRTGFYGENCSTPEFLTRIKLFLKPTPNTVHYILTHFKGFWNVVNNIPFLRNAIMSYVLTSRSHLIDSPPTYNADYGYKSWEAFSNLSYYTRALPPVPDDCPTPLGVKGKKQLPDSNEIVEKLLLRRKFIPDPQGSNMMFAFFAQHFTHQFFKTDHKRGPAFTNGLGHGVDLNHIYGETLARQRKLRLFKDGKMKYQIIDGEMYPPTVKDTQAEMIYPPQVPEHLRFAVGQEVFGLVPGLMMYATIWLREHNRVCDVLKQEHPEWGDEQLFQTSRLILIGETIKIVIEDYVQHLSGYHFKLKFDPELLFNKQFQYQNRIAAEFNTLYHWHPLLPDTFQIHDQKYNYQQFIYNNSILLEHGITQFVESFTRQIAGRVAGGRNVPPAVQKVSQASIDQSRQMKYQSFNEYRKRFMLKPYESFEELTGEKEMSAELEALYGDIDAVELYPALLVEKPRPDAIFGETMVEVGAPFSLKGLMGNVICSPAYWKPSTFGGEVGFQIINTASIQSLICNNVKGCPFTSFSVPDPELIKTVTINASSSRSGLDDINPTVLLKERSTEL
Summary of the method: (§1)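 Ovine COX-1 (50 units) or human recombinant COX-2 (20 units) in 1 ml 100 mM Tris pH 8 with 5 mM glutathione, 5 µM haemoglobin and 100 µM EDTA. Preincubated with 10 µM compound 5 min at 4 °C, warmed 60 s at 37 °C. Started with AA (5 µM for COX-1, 2 µM for COX-2), run 5 min at 37 °C. 12-HHT extracted and analysed by HPLC. n = 3.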

[2] = target: T2, Prostaglandin G/H synthase 1 (Ovis aries) (UniProt P05979); assay: Inhibition of ovine COX1 assessed as residual activity at 10 uM after 5 mins; summary of the method: as §1
T2 sequence (whole entry): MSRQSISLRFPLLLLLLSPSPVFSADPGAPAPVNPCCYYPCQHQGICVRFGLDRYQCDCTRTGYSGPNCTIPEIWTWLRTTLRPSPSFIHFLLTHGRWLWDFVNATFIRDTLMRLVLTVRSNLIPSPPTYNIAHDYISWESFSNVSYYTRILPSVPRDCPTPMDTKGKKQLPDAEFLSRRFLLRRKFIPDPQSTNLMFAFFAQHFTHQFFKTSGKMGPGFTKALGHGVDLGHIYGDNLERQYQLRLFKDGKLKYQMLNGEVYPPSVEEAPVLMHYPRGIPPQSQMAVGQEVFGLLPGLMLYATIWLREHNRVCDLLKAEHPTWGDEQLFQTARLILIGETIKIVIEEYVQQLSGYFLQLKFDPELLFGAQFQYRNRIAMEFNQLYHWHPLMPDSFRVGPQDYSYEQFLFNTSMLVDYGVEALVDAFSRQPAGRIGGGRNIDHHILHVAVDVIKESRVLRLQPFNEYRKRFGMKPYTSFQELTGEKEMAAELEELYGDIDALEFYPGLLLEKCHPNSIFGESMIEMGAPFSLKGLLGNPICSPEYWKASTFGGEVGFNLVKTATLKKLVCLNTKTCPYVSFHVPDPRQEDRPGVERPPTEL

Prostaglandin E synthase = target: T3, Prostaglandin E synthase (Homo sapiens, UniProt O14684); assay: Inhibition of mPGES-1 in human IL-1beta-stimulated A549 cell microsomes assessed as reduction of PGE2 formation from PGH2 after 15 mins; parameters: species or system Microsome
T3 sequence (O14684 whole entry): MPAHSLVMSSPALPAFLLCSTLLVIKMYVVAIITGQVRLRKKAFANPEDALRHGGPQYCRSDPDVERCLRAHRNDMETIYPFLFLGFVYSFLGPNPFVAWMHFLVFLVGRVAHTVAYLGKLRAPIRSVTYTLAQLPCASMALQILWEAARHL
Summary of the method: (§2)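 Microsomes from A549 cells stimulated 72 h with IL-1β (1 ng/ml), diluted to 50 µg/ml in 0.1 M potassium phosphate pH 7.4 with 2.5 mM glutathione. Preincubated with compound (1% DMSO final) 15 min at 4 °C. Reaction started with 20 µM PGH₂, run 1 min at 4 °C, stopped with FeCl₂/citric acid containing 11β-PGE₂; PGE₂ quantified. Mean of n = 3–5.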

[3] = target: T4, Polyunsaturated fatty acid 5-lipoxygenase (Homo sapiens, UniProt P09917); assay: Inhibition of human recombinant 5-lipoxygenase expressed in Escherichia coli BL21 assessed as enzyme product formation using arachidonic acid as substrate after 10 mins by RP-HPLC analysis
T4 sequence (P09917 whole entry): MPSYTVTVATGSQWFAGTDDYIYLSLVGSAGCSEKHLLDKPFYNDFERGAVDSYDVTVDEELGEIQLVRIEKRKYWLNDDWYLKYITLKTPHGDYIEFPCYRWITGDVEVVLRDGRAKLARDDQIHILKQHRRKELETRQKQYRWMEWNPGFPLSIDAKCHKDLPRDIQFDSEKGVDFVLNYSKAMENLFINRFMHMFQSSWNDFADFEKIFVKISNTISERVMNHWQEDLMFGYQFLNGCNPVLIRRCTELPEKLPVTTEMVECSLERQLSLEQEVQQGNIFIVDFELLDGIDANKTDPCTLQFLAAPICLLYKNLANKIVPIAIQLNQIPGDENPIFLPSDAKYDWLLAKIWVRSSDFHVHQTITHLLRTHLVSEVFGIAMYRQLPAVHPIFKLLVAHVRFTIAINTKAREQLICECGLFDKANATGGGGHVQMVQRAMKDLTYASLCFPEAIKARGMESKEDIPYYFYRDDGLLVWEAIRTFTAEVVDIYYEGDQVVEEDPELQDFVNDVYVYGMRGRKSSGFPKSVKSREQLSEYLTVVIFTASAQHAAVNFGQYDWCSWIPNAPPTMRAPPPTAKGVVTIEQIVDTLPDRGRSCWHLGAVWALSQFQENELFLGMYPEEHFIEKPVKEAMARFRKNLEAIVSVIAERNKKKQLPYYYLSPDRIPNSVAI
Summary of the method: (§3)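 Human 5-LO expressed in E. coli BL21 (pT3-5LO), affinity-purified and used at once. 0.5 µg enzyme in 1 ml PBS/EDTA with 1 mM ATP preincubated with compound 5–10 min at 4 °C, then warmed 30 s at 37 °C. Reaction started with 2 mM CaCl₂ and AA (routinely 20 µM), with or without 1 µM 13(S)-HpODE. Run 10 min at 37 °C, stopped with ice-cold methanol, products analysed by HPLC. Washout: 10-fold dilution (10 to 1 µM).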

A549 = assay: Cytotoxicity against human A549 cells assessed as cell viability at 10 uM after 16 hrs by MTT assay; assay type: cell-based; settings: a549, 5 h, in the assay text read “5 hrs” for “16 hrs”
Summary of the method: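 A549 cells plated at 4 × 10⁴ cells per well, incubated 16 h at 37 °C, 5% CO₂, then exposed to 10 µM compound or DMSO (≤0.3% final) for 5 h. MTT added for 4 h, formazan solubilized with SDS in 20 mM HCl, absorbance at 595 nm read relative to vehicle-treated cells.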

[4] = target: T4, Polyunsaturated fatty acid 5-lipoxygenase; assay: Inhibition of 5-lipoxygenase in A23187-stimulated human PMNL assessed as enzyme product formation preincubated 15 mins by RP-HPLC analysis in presence of exogenous arachidonic acid
Summary of the method: (§4)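 Freshly isolated human PMNL (5 × 10⁶/ml PGC buffer: PBS pH 7.4, 1 mg/ml glucose, 1 mM CaCl₂) preincubated with compound 15 min at 37 °C. Stimulated with 2.5 µM A23187 plus exogenous AA for 10 min at 37 °C. Stopped with methanol, PGB₁ added as internal standard, lipoxygenase products analysed by HPLC. Mean of n = 3–5.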

[5] = target: T5, Prostaglandin E synthase (Homo sapiens) (UniProt O14684); assay: Inhibition of mPGES-1 in human IL-1beta-stimulated A549 cell microsomes assessed as residual activity by measuring reduction of PGE2 formation from PGH2 at 10 uM after 15 mins; settings: Microsome; summary of the method: as §2
T5 sequence (whole entry): T3 sequence (O14684 whole entry)

[6] = target: T6, Polyunsaturated fatty acid 5-lipoxygenase (Homo sapiens) (UniProt P09917); assay: Inhibition of human recombinant 5-lipoxygenase expressed in Escherichia coli BL21 assessed as residual activity by measuring enzyme product formation using arachidonic acid as substrate at 10 uM after 10 mins by RP-HPLC analysis; summary of the method: as §3
T6 sequence (whole entry): T4 sequence (P09917 whole entry)

[7] = target: T6, Polyunsaturated fatty acid 5-lipoxygenase (Homo sapiens); assay: Inhibition of 5-lipoxygenase in A23187-stimulated human PMNL assessed as residual activity by measuring enzyme product formation at 10 uM preincubated 15 mins by RP-HPLC analysis in presence of exogenous arachidonic acid; summary of the method: as §4

Row | SMILES | inhibition [1] | Activity [2] | IC50 (Prostaglandin E synthase) | IC50 [3] | IC50 [4] | Activity [5] | Activity [6] | Activity [7] | inhibition [5] | Activity (A549)
1 | CCCCC(Sc1ccc(OCCCOc2ccc(Cl)c(C(F)(F)F)c2)cc1)C(=O)O (centres undefined) | inactive | 71.3% | 1.7 µM | 2 µM | 1.5 µM | – | – | – | – | Non-toxic
2 | CCCCC(Sc1ccc(OCCCOc2cccc(C)c2)cc1)C(=O)O (centres undefined) | – | – | > 10 µM | > 10 µM | 4.8 µM | 58% | 79.3% | – | – | Non-toxic
3 | Cc1cccc(OCCCOc2ccc(SCC(=O)O)cc2)c1C | – | – | > 10 µM | > 10 µM | > 10 µM | 75.4% | 72.4% | 69.6% | – | Non-toxic
4 | CCCCC(Sc1ccc(OCCCOc2cccc(OC)c2)cc1)C(=O)O (centres undefined) | – | – | > 10 µM | > 10 µM | 4.8 µM | 59.1% | 67.7% | – | – | Non-toxic
5 | CCCCC(Sc1ccc(OCCCOc2ccccc2)cc1)C(=O)O (centres undefined) | – | – | > 10 µM | > 10 µM | 9.5 µM | 81.9% | 69.4% | – | – | Non-toxic
6 | CCCCC(Sc1ccc(OCCCOc2ccccc2C(C)C)cc1)C(=O)O (centres undefined) | – | – | 4.1 µM | 7.8 µM | 1.6 µM | – | – | – | – | Non-toxic
7 | Cc1cccc(OCCCOc2ccc(CCC(=O)O)cc2)c1C | – | – | > 10 µM | > 10 µM | > 10 µM | 83.9% | 81.8% | 80% | – | Non-toxic
8 | CCCCC(Sc1ccc(OCCCOc2cccc(C(F)(F)F)c2)cc1)C(=O)O (centres undefined) | – | – | 2 µM | 9.8 µM | 1.6 µM | – | – | – | – | Non-toxic
9 | CCCCC(Sc1ccc(OCCCOc2ccc(Cl)cc2OC)cc1)C(=O)O (centres undefined) | – | – | 9.4 µM | > 10 µM | > 10 µM | – | 59.2% | 79.3% | – | Non-toxic
10 | CCCCC(Sc1ccc(OCCCOc2cccc(C(C)C)c2)cc1)C(=O)O (centres undefined) | – | – | 2.7 µM | 6 µM | 1.4 µM | – | – | – | – | Non-toxic
11 | CCCCC(Sc1ccc(OCCCOc2ccc3ncccc3c2)cc1)C(=O)O (centres undefined) | – | – | > 10 µM | > 10 µM | > 10 µM | – | 59% | 92.2% | inactive | Non-toxic
12 | CCCC/C(=C\c1ccc(OCCCOc2cccc(C)c2C)cc1)C(=O)O | – | – | > 10 µM | > 10 µM | 1.6 µM | 28.3% | 88.9% | – | – | Non-toxic
13 | CCCCC(Sc1ccc(OCCCOc2ccc(C)cc2)cc1)C(=O)O (centres undefined) | – | – | 9.3 µM | > 10 µM | 5.2 µM | – | 67.6% | – | – | Non-toxic
14 | CCCCC(Sc1ccc(OCCCOc2ccc(-c3ccccc3)cc2)cc1)C(=O)OCC (centres undefined) | – | – | – | > 10 µM | > 10 µM | – | 83% | 91.5% | – | Non-toxic
15 | CCCCC(Cc1ccc(OCCCOc2cccc(C)c2C)cc1)C(=O)O (centres undefined) | – | – | 7.1 µM | > 10 µM | 2 µM | – | 70.8% | – | – | Non-toxic

The next lines start with results.

Row | inhibition [1] | Activity [2] | IC50 (Prostaglandin E synthase) | IC50 [3] | IC50 [4] | Activity [5] | Activity [6] | Activity [7] | inhibition [5] | SMILES | Activity (A549)
16 | – | – | > 10 µM | > 10 µM | 0.8 µM | 83.9% | 68.3% | – | – | CCCCC(Sc1ccc(OCCCOc2ccc3ncccc3c2)cc1)C(=O)OCC (centres undefined) | Non-toxic
17 | – | – | – | > 10 µM | > 10 µM | – | 79.4% | 87.4% | – | CCCCC(Sc1ccc(OCCCOc2cccc3c2CCCC3)cc1)C(=O)OCC (centres undefined) | Non-toxic
18 | – | – | 8.8 µM | > 10 µM | 4.8 µM | – | 58.3% | – | – | CCCCC(Sc1ccc(OCCCOc2ccccc2C)cc1)C(=O)O (centres undefined) | Non-toxic
19 | – | – | 2.9 µM | 8.8 µM | 3 µM | – | – | – | – | CCCCC(Sc1ccc(OCCCOc2cccc(C)c2C)cc1)C(=O)O (centres undefined) | Non-toxic
20 | – | – | 4.6 µM | 8.2 µM | 2 µM | – | – | – | – | CCCC[C@H](Sc1ccc(OCCCOc2cccc(C)c2C)cc1)C(=O)O | Non-toxic
21 | – | – | 4.2 µM | 10 µM | 1.1 µM | – | – | – | – | CCCC[C@@H](Sc1ccc(OCCCOc2cccc(C)c2C)cc1)C(=O)O | Non-toxic
22 | – | – | > 10 µM | > 10 µM | > 10 µM | 88.3% | 79.4% | 57.4% | – | CCCCC(Sc1ccc(OCCCOc2ccccc2OC)cc1)C(=O)O (centres undefined) | Non-toxic

Source: ChEMBL document CHEMBL1777776, “Identification of 2-mercaptohexanoic acids as dual inhibitors of 5-lipoxygenase and microsomal prostaglandin E₂ synthase-1” (Bioorg Med Chem, 2011)
